An excerpt weighted towards active compounds, which were near 1.7% of everything screened.
miR-122 sensor: inhibitors of miR-122 in Huh7 cells; Huh7 miR-122 Renilla luciferase sensor, 48 h; neutral wells = 0, positive control = 100; hit rate 0.3% among 340,000; activation (reporter increase), % at 12.5 µM;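 active = mean replicate activation score at least 90 and every replicate individually at or above 90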;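 also: higher luciferase means less miR-122 activity so hits act as miR-122 inhibitors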
CAL PDZ FP-1: inhibitors of human CAL PDZ peptide binding | hit rate 0.02% among 330,000 | inhibition, % at 20 µM | purified CAL PDZ, TMR-peptide fluorescence polarization, 1 h | Q9HD26;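 active = highest replicate inhibition of at least 40%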
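Material – purified CerCALP PDZ construct · Detection – FP readout, S and P plane fluorescence · Measure – percent inhibition from loss of millipolarization · Controls – unlabelled peptide for full inhibition, DMSO wells as neutral · Probe or stimulus – TMR-labelled reporter peptide T*-PRC34 bound in PDZ groove · Times – 1 h at RT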
CAL PDZ FP-2: inhibitors of human CAL PDZ peptide binding; Q9HD26; hit rate 0.92% among 300,000; purified CAL PDZ, TMR-peptide fluorescence polarization, 1 h; inhibition, % at 24.9 µM;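 active = mean inhibition of at least 30% with at least half of replicates also reaching 30%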
PGC1a acetyl inh: lowers PGC1a acetylation signal in U2OS cells; AlphaScreen anti-acetyl-lysine; with virally co-expressed GCN5 acetyltransferase; inhibition, % at 15.6 µM; hit rate 0.17% among 350,000; AID 651687;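 active = every replicate shows inhibition of at least 40%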
ARNT-TACC3 inh: disruptors of human ARNT/TACC3 interaction. hit rate 0.66% among 390,000. inhibition, % at 9.99 µM. AlphaScreen His-ARNT PAS-B/GST-TACC3 binding, luminescence; TACC3 fragment carries E629A point mutation;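 active = mean inhibition of replicates at least 50% and at least half of replicates each reaching 50%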
F508del corr: correctors of CFTR F508del function in bronchial epithelial cells; hit rate 0.36% among 350,000; AID 720511; activity (quench increase), % at 7.58 µM; CFBE cells, YFP halide quenching; stimulated with forskolin plus potentiator P3; % fluorescence drop versus neutral controls;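 active = mean added fluorescence quench of at least 8% versus neutral control, with both replicates also reaching 8%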;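 also: cells transiently co-express mutant CFTR-F508del with the halide-sensitive YFP; corrector assay measuring rescue of mutant channel to the surface after 24 h compound exposure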
Hits are given with their value; 0 = inactive; - = no result shown; + = active, no number.

SMILES | miR-122 sensor | CAL PDZ FP-1 | CAL PDZ FP-2 | PGC1a acetyl inh | ARNT-TACC3 inh | F508del corr
Cc1c(NC2=CC(=O)CC(C)(C)C2)c(=O)n(-c2ccccc2)n1C | 0 | 0 | 31 | 0 | 0 | 0
O=C(CS(=O)(=O)c1ccccc1)c1cc2ccccc2oc1=O | 0 | 0 | 0 | 0 | 0 | -
CC1CCN(Cc2nnnn2CCCC(=O)NCC(C)(C)N2CCOCC2)CC1 | 0 | 0 | 0 | 0 | 0 | 0
COC(=O)CNc1cc(S(=O)(=O)N2CCCCC2)ccc1Oc1ccc(C(=O)OC)cc1 | 0 | 0 | 0 | 0 | 0 | 8.7
C[C@@H]1CCCCO[C@@H](CN(C)CC2CCCCC2)[C@@H](C)CN([C@@H](C)CO)C(=O)c2cc(NS(=O)(=O)c3ccc(F)cc3)ccc2O1 | 0 | - | - | 0 | 0 | 0
COc1ccc(CNC(=O)C[C@@H]2CC[C@H]3[C@@H](COc4ccc(NC(=O)C5CC5)cc4C(=O)N3C)O2)cc1 | 0 | - | - | 0 | + | 0
COC(=O)c1ccc(Cn2nc(C)cc2C)cc1 | 0 | - | 112 | 0 | 0 | -
O=C(NC[C@H]1[C@H](c2ccccc2)[C@@H](CO)N1Cc1ccccn1)C1CCCC1 | 0 | - | - | 0 | 0 | 0
CCOc1ccc(C(=O)N/N=C/c2ccccc2[N+](=O)[O-])cc1 | - | 0 | 0 | - | 0 | -
Cc1cc(C)c2c(CN3CCCCC3)cc(=O)oc2c1 | - | 0 | 0 | - | 0 | 0
CC(C)C#Cc1ccc([C@@H]2[C@H](CO)N3C(=O)CN(C(=O)NC4CCCC4)C[C@@H]23)cc1 | - | - | - | 107 | - | 0
CCC1CCC2(CC1)NC(=O)N(CC(=O)Nc1ccc(OC)c(Cl)c1)C2=O (stereo unspecified) | 0 | 0 | 81 | 0 | 0 | 0
CCOc1ccc(OCc2ccc(C(=O)N3CCCC(C)C3)cc2)cc1 (stereo unspecified) | - | 0 | 0 | - | - | 0
Clc1cccc(Cl)c1CSc1nnc(CN2CCOCC2)n1-c1ccccc1 | 126 | 0 | 0 | 0 | 0 | -
COc1ccc(NC(=O)N(C)C[C@H]2Oc3cc(C#CCC(C)C)ccc3S(=O)(=O)N([C@@H](C)CO)C[C@H]2C)cc1 | 0 | - | - | 0 | 0 | 0
COc1cc2[nH]c(=S)nc(NCCC(C)C)c2cc1OC | - | 0 | 0 | - | 64 | 0
COc1ccc(OC)c2[nH]c(C(=O)N/N=C/c3ccccc3O)cc12 | - | 0 | 0 | - | 0 | 14
C[C@@H]1CCCCO[C@@H](CN(C)CC2CCCCC2)[C@H](C)CN([C@@H](C)CO)C(=O)c2cc(NC(=O)Nc3ccc4c(c3)OCO4)ccc2O1 | 0 | - | - | 0 | 0 | 0
CC=Cc1ccc2n(c1=O)C[C@H]1[C@H](CO)[C@@H](C(=O)NC3CCC3)[C@@H]2N1C(=O)c1cnccn1 (mixture of isomers) | - | - | - | 0 | - | 0
COc1cccc(NC(=O)CCS(=O)(=O)c2cccs2)c1 | 0 | 0 | 72 | 0 | 0 | -
O=C(C[C@@H]1C[C@H]2c3cc(NC(=O)CC4CC4)ccc3O[C@H]2[C@H](CO)O1)NCc1cccc(F)c1 | 0 | - | - | 0 | 0 | 9.0
Cc1nc2ccc3nc(NC(=O)c4ccc5c(c4)OCCO5)sc3c2s1 | 0 | 0 | 0 | 0 | 0 | -
Cc1ccc(NC(=O)CCC(=O)N/N=C/c2ccccc2O)cc1 | 0 | 0 | 0 | 0 | 0 | 0
O=C1C(Oc2ccccc2)C(c2ccc3c(c2)OCO3)N1CCc1ccc(F)cc1 (stereo unspecified) | 238 | 0 | - | - | 0 | 0
COc1cc(C(=O)NNC(=O)c2ccc3c(c2)OCCO3)cc(OC)c1OC | 0 | 0 | 92 | 0 | 0 | 0
COc1cc(C)c(S(=O)(=O)N2CCN=C2c2ccccc2)cc1C | - | 0 | 0 | 0 | 0 | -
Fc1ccc(CO/N=C/C2=C(Cl)c3ccccc3CC2)cc1 | 0 | 0 | 0 | 79 | 0 | -
O=C(OCC(=O)N1CCC(Cc2ccccc2)CC1)c1ccccc1 | - | 0 | 31.2 | - | 0 | 0
Fc1ccc(/C=N/N2CCCCC2)c(F)c1 | 0 | 0 | 0 | 66 | 0 | 0

Assay outcomes: PubChem BioAssay, Broad Institute
